Measurements taken from ChEMBL document CHEMBL3045650, “Design, synthesis, and 3D-QSAR analysis of novel 1,3,4-oxadiazol-2(3H)-ones as protoporphyrinogen oxidase inhibitors” (J Agric Food Chem, 2010).

Tests used:
[1] = system: Abutilon theophrasti; assay: Post-emergence herbicidal activity against Abutilon theophrasti (velvetleaf) assessed as growth inhibition at emulsified concentrate of 37.5 g/ai ha after 15 days by greenhouse test; type: functional
[2] = system: Eclipta prostrata; assay: Post-emergence herbicidal activity against Eclipta prostrata assessed as growth inhibition at emulsified concentrate of 150 g/ai ha after 15 days by greenhouse test; type: functional
Outline: (§1)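 About 20 seeds sown 1–3 cm deep, grown at 15–30 °C and 50% RH. Dicot seedlings sprayed postemergence at the two-leaf stage with a 100 g/L emulsifiable concentrate (DMF/Tween-80) diluted in water, 150 g ai/ha. Untreated and solvent controls included. Visual rating at 15 days, three replicates.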

[3] = system: Polygonum humifusum; assay: Post-emergence herbicidal activity against Polygonum humifusum assessed as growth inhibition at emulsified concentrate of 150 g/ai ha after 15 days by greenhouse test; type: functional
[4] = system: Poa annua; assay: Post-emergence herbicidal activity against Poa annua assessed as growth inhibition at emulsified concentrate of 150 g/ai ha after 15 days by greenhouse test; type: functional
Outline: (§2)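 About 20 seeds sown 1–3 cm deep, grown at 15–30 °C and 50% RH. Monocot seedlings sprayed postemergence at the one-leaf stage with a 100 g/L emulsifiable concentrate (DMF/Tween-80) diluted in water, 150 g ai/ha. Untreated and solvent controls included. Visual rating at 15 days, three replicates.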

[5] = system: Amaranthus retroflexus; assay: Post-emergence herbicidal activity against Amaranthus retroflexus assessed as growth inhibition at emulsified concentrate of 150 g/ai ha after 15 days by greenhouse test; type: functional; outline: as §1
[6] = system: Abutilon theophrasti; assay: Post-emergence herbicidal activity against Abutilon theophrasti (velvetleaf) assessed as growth inhibition at emulsified concentrate of 150 g/ai ha after 15 days by greenhouse test; type: functional
[7] = system: Brassica juncea; assay: Post-emergence herbicidal activity against Brassica juncea assessed as growth inhibition at emulsified concentrate of 150 g/ai ha after 15 days by greenhouse test; type: functional; outline: as §1
[8] = system: Echinochloa crus-galli; assay: Post-emergence herbicidal activity against Echinochloa crus-galli (barnyard grass) assessed as growth inhibition at emulsified concentrate of 150 g/ai ha after 15 days by greenhouse test; type: functional; outline: as §2
[9] = system: Polygonum humifusum; assay: Post-emergence herbicidal activity against Polygonum humifusum assessed as growth inhibition at emulsified concentrate of 75 g/ai ha after 15 days by greenhouse test; type: functional
[10] = system: Brassica juncea; assay: Post-emergence herbicidal activity against Brassica juncea assessed as growth inhibition at emulsified concentrate of 75 g/ai ha after 15 days by greenhouse test; type: functional
Outline: (§3)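 Compounds were made up as 100 g/L emulsifiable concentrates in DMF with Tween-80, then diluted in water. About 20 seeds were sown 1-3 cm deep in pots and grown in a greenhouse at 15-30 °C and 50% relative humidity. Sprays were applied postemergence at the two-leaf stage. Untreated and DMF + Tween-80 solvent controls were included. Injury was scored visually 15 days after treatment, with three replicates per treatment.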

[11] = system: Amaranthus retroflexus; assay: Post-emergence herbicidal activity against Amaranthus retroflexus assessed as growth inhibition at emulsified concentrate of 37.5 g/ai ha after 15 days by greenhouse test; type: functional; outline: as §3
[12] = system: Eclipta prostrata; assay: Post-emergence herbicidal activity against Eclipta prostrata assessed as growth inhibition at emulsified concentrate of 75 g/ai ha after 15 days by greenhouse test; type: functional; outline: as §3
[13] = system: Rumex acetosa; assay: Post-emergence herbicidal activity against Rumex acetosa assessed as growth inhibition at emulsified concentrate of 75 g/ai ha after 15 days by greenhouse test; type: functional
[14] = system: Cyperus iria; assay: Post-emergence herbicidal activity against Cyperus iria assessed as growth inhibition at emulsified concentrate of 37.5 g/ai ha after 15 days by greenhouse test; type: functional
[15] = system: Abutilon theophrasti; assay: Post-emergence herbicidal activity against Abutilon theophrasti (velvetleaf) assessed as growth inhibition at emulsified concentrate of 75 g/ai ha after 15 days by greenhouse test; type: functional
[16] = system: Digitaria sanguinalis; assay: Post-emergence herbicidal activity against Digitaria sanguinalis (hairy crabgrass) assessed as growth inhibition at emulsified concentrate of 150 g/ai ha after 15 days by greenhouse test; type: functional; outline: as §2
[17] = system: Polygonum humifusum; assay: Post-emergence herbicidal activity against Polygonum humifusum assessed as growth inhibition at emulsified concentrate of 37.5 g/ai ha after 15 days by greenhouse test; type: functional
[18] = system: Rumex acetosa; assay: Post-emergence herbicidal activity against Rumex acetosa assessed as growth inhibition at emulsified concentrate of 150 g/ai ha after 15 days by greenhouse test; type: functional
[19] = system: Amaranthus retroflexus; assay: Post-emergence herbicidal activity against Amaranthus retroflexus assessed as growth inhibition at emulsified concentrate of 75 g/ai ha after 15 days by greenhouse test; type: functional; outline: as §3
[20] = system: Cyperus iria; assay: Post-emergence herbicidal activity against Cyperus iria assessed as growth inhibition at emulsified concentrate of 75 g/ai ha after 15 days by greenhouse test; type: functional
[21] = system: Rumex acetosa; assay: Post-emergence herbicidal activity against Rumex acetosa assessed as growth inhibition at emulsified concentrate of 37.5 g/ai ha after 15 days by greenhouse test; type: functional
[22] = system: Cyperus iria; assay: Post-emergence herbicidal activity against Cyperus iria assessed as growth inhibition at emulsified concentrate of 150 g/ai ha after 15 days by greenhouse test; type: functional
[23] = target: T1, Protoporphyrinogen oxidase (Homo sapiens, UniProt P50336); assay: Inhibition of Homo sapiens (human) recombinant protoporphyrinogen oxidase expressed in Escherichia coli JM109 assessed as oxidation of protoporphyrinogen IX substrate by fluorescence assay
T1 sequence (P50336 whole entry): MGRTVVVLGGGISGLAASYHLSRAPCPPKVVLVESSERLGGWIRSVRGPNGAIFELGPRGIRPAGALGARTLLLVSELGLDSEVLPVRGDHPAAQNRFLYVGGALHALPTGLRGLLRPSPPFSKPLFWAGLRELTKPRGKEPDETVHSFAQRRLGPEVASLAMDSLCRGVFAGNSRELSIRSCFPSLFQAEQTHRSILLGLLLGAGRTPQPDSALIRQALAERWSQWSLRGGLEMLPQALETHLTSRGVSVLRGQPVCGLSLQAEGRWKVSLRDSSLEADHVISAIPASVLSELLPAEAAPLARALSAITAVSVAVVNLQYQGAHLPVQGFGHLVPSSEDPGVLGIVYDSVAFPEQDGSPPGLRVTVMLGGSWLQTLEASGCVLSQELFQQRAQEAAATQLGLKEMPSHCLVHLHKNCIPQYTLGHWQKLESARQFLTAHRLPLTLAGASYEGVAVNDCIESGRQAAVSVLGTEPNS

[24] = system: Eclipta prostrata; assay: Post-emergence herbicidal activity against Eclipta prostrata assessed as growth inhibition at emulsified concentrate of 37.5 g/ai ha after 15 days by greenhouse test; type: functional; outline: as §3
[25] = system: Brassica juncea; assay: Post-emergence herbicidal activity against Brassica juncea assessed as growth inhibition at emulsified concentrate of 37.5 g/ai ha after 15 days by greenhouse test; type: functional; outline: as §3

SMILES	inhibition (INH) [1]	inhibition (INH) [2]	inhibition (INH) [3]	inhibition (INH) [4]	inhibition (INH) [5]	inhibition (INH) [6]	inhibition (INH) [7]	inhibition (INH) [8]	inhibition (INH) [9]	inhibition (INH) [10]	inhibition (INH) [11]	inhibition (INH) [12]	inhibition (INH) [13]	inhibition (INH) [14]	inhibition (INH) [15]	inhibition (INH) [16]	inhibition (INH) [17]	inhibition (INH) [18]	inhibition (INH) [19]	inhibition (INH) [20]	other results
CCOC(=O)CSc1nc2cc(-n3nc(C(C)(C)C)oc3=O)c(F)cc2s1	0%	50%	80%	0%	90%	0%	50%	0%	70%	50%	50%	0%	50%	60%	0%	0%	70%	70%	50%	70%	inhibition (INH) [21]: 50%; inhibition (INH) [22]: 70%; Ki [23]: 1.58 µM; inhibition (INH) [24]: 0%; inhibition (INH) [25]: 0%
CCOC(=O)C(C)Sc1nc2cc(-n3nc(C(C)(C)C)oc3=O)c(F)cc2s1 (stereo not given)	80%	95%	70%	0%	90%	100%	75%	0%	70%	70%	60%	85%	95%	90%	100%	50%	60%	100%	60%	90%	inhibition (INH) [21]: 95%; inhibition (INH) [22]: 100%; Ki [23]: 1.42 µM; inhibition (INH) [24]: 80%; inhibition (INH) [25]: 70%
CC(C)OC(=O)CSc1nc2cc(-n3nc(C(C)(C)C)oc3=O)c(F)cc2s1	0%	70%	60%	0%	90%	0%	40%	0%	40%	50%	0%	0%	60%	50%	0%	0%	40%	70%	85%	50%	inhibition (INH) [21]: 50%; inhibition (INH) [22]: 60%; Ki [23]: 1.17 µM; inhibition (INH) [24]: 0%; inhibition (INH) [25]: 40%
CCCOC(=O)CSc1nc2cc(-n3nc(C(C)(C)C)oc3=O)c(F)cc2s1	0%	90%	80%	0%	100%	0%	50%	0%	70%	50%	0%	40%	60%	40%	0%	0%	60%	70%	60%	40%	inhibition (INH) [21]: 50%; inhibition (INH) [22]: 60%; Ki [23]: 0.7 µM; inhibition (INH) [24]: 0%; inhibition (INH) [25]: 50%
CCOC(=O)CCCSc1nc2cc(-n3nc(C(C)(C)C)oc3=O)c(F)cc2s1	0%	70%	80%	0%	90%	50%	50%	0%	80%	50%	60%	60%	60%	60%	0%	0%	50%	70%	80%	60%	inhibition (INH) [21]: 50%; inhibition (INH) [22]: 70%; Ki [23]: 0.7 µM; inhibition (INH) [24]: 50%; inhibition (INH) [25]: 50%
